The subject of experiment [1] is Mycobacterium tuberculosis. As to the kind of experiment: Antitubercular activity against multidrug resistant Mycobacterium tuberculosis isolate 11168 assessed as parasite growth inhibition measured after 7 days incubation by microplate alamar blue assay. The experiment is classed as functional. The following applies: isolate 11168, 168 h. Put shortly: (§1)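 Strains grown to late log phase in 7H9 with 0.2% glycerol, 0.05% Tween 80 and 10% ADC. Cells washed, resuspended in PBS, filtered (8 µm) and frozen at -80 °C. Two-fold compound dilutions, 2 × 10⁵ CFU per well, 37 °C for 7 days. Tween 80 and Alamar blue then added for 16-24 h; fluorescence read at ex 530/em 590 nm. MIC = lowest concentration giving ≥90% fluorescence reduction versus mean of bacterium-only controls.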
(The colour change of resazurin is a common sign of viable cells or microbes.)

Experiment [2] has as its system Mycobacterium tuberculosis. Briefly: Antitubercular activity against multidrug resistant Mycobacterium tuberculosis isolate 9160 assessed as parasite growth inhibition measured after 7 days incubation by microplate alamar blue assay. Conditions: isolate 9160, 168 h. It counts as functional. Put shortly: as §1

SMILES strings stand for the structures. Values after ≈ are worked out from the molar mass of the structure shown.

For `COc1ccc2nc(C)c(C(=O)NCCOc3ccc(N4CC5CCCCC5C4)cc3)n2c1` (stereo unspecified), the minimum inhibitory concentration (MIC) in experiment [1] and in experiment [2] was less than 0.016 µg/mL each time.
As to `COc1ccc2nc(C)c(C(=O)NCCOc3ccc(N4CCC(C(F)(F)F)CC4)cc3)n2c1`, the MIC in experiment [1] was less than 0.016 µg/mL; in experiment [2], 0.111 µg/mL (≈ 0.233 µM).
On the same counts, the results for `CCc1nc2ccc(C)cn2c1C(=O)NCCOc1ccc(N2CC3CCCCC3C2)cc1` (stereo unspecified) are less than 0.016 µg/mL and 0.024 µg/mL (≈ 0.0537 µM).
Consider `CCc1nc2ccc(Cl)cn2c1C(=O)NCCOc1ccc(Br)cc1`, for which the minimum inhibitory concentration (MIC) stood at 0.063 µg/mL (≈ 0.149 µM) in experiment [1] and 0.311 µg/mL (≈ 0.736 µM) in experiment [2].
Regarding `CCc1nc2ccc(Cl)cn2c1C(=O)NCCOc1ccc(N2CCN(c3ccc(F)cc3)CC2)cc1`, the minimum inhibitory concentration (MIC) in experiment [1] was less than 0.016 µg/mL; in experiment [2], 0.016 µg/mL (≈ 0.0306 µM).
On the same counts, the results for `COc1ccc2nc(C)c(C(=O)NCCOc3ccc(Br)cc3)n2c1` are 0.125 µg/mL (≈ 0.309 µM) and 0.5 µg/mL (≈ 1.24 µM).
On the same counts, the results for `CCc1nc2ccc(Cl)cn2c1C(=O)NCCOc1ccc(Cl)cc1` are 0.25 µg/mL (≈ 0.661 µM) and 1 µg/mL (≈ 2.64 µM).
For `CCc1nc2ccc(Br)cn2c1C(=O)NCCOc1ccc(N2CCC(C(F)(F)F)CC2)cc1`, in that order: less than 0.016 µg/mL and 0.13 µg/mL (≈ 0.241 µM).
On to `CCc1nc2ccc(Br)cn2c1C(=O)NCCOc1ccc(N2CCCCC2)cc1`, for which the minimal inhibitory concentration (MIC) in experiment [1] and in experiment [2] was less than 0.016 µg/mL throughout.
`CCc1nc2ccc(Cl)cn2c1C(=O)NCCOc1ccc(N(C)C)cc1`: the MIC in experiment [1] was less than 0.016 µg/mL; in experiment [2], 0.225 µg/mL (≈ 0.582 µM).
For `CCc1nc2ccc(Br)cn2c1C(=O)NCCOc1ccc(Br)cc1`, in that order: 0.125 µg/mL (≈ 0.268 µM) and 0.449 µg/mL (≈ 0.961 µM).
On the same counts, the results for `O=c1nc(N2CCN(CC3CCCCC3)CC2)sc2c([N+](=O)[O-])cc(C(F)(F)F)cc12` [MACOZINONE] are 0.116 µg/mL (≈ 0.254 µM) and 0.232 µg/mL (≈ 0.508 µM).
For `CO[C@H]1/C=C/O[C@@]2(C)Oc3c(C)c(O)c4c(O)c(c(/C=N/N5CCN(C)CC5)c(O)c4c3C2=O)NC(=O)/C(C)=C\C=C\[C@H](C)[C@H](O)[C@@H](C)[C@@H](O)[C@@H](C)[C@H](OC(C)=O)[C@@H]1C` [RIFAMPIN], in that order: 36.9 µg/mL (≈ 44.8 µM) and 38.6 µg/mL (≈ 47 µM).
For the compound `NNC(=O)c1ccncc1` [ISONIAZID], the MIC in experiment [1] and in experiment [2] was more than 40 µg/mL throughout.
Regarding `CCc1nc2ccc(Br)cn2c1C(=O)NCCOc1ccc(N2CC3CCCCC3C2)cc1` (stereo unspecified), the minimal inhibitory concentration (MIC) in experiment [1] is less than 0.016 µg/mL; in experiment [2] it was 0.032 µg/mL (≈ 0.0626 µM).
On the same counts, the results for `COc1ccc(OCCNC(=O)c2c(C3CC3)nc3ccc(C)cn23)cc1` are less than 0.016 µg/mL and 0.429 µg/mL (≈ 1.17 µM).
Take `CCc1nc2ccc(C)cn2c1C(=O)NCCOc1ccc(OC)cc1`: the MIC in experiment [1] was less than 0.016 µg/mL; in experiment [2], 0.394 µg/mL (≈ 1.11 µM).
On the same counts, the results for `CCc1nc2ccc(Cl)cn2c1C(=O)NCc1ccc(N2CCC(c3ccc(OC(F)(F)F)cc3)CC2)cc1` [TELACEBEC] are less than 0.016 µg/mL and 0.057 µg/mL (≈ 0.102 µM).

A word on the MIC: it is the least concentration at which growth counts as inhibited.
